This is an account of results in PubChem BioAssay.

A short description of experiment [1]: inhibitors of TNFa-induced NFkB p65 translocation, primary screen, imaging, HUVEC, MLSMR starter and 10KST1 sets (AID 438;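 active = inhibition above 20% together with a positive visual image hit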;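 also: compound added about 3h40 before a 20 min TNFalpha stimulation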;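 as to inhibition: signal is the nuclear over cytoplasmic p65 intensity ratio per well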). The note with it: HUVEC TNFa-induced p65 nuclear translocation; cell count: measured here: nuclei count (cytotoxicity indicator), at 2.08 µM; inhibition: at 2 µM, stronger effect = higher value, 0% TNFa-plus-vehicle, 100% no-TNFa wells.
Experiment [2] can be described thus: inhibitors of mutant huntingtin aggregation, primary screen, imaging, exon1htt(103Q)mCFP cells, high-content imaging (AID 483;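 active = visual image review flags a hit and inhibition of aggregation exceeds 20%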;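 also: compound exposure lasted 3 days before fixation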;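 as to nuclei count: percent of the per-plate median nuclei count of sample wells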). The note with it: exon1htt(103Q)mCFP cell line, aggregate imaging, at 2 µM; inhibition of aggregation: stronger effect = higher value; nuclei count: measured here: cell count, toxicity.
A short description of experiment [3]: inhibitors of E-selectin induction by TNFa, primary screen, imaging, HUVEC, immunofluorescence, MLSMR starter and 10KST1 sets (AID 487).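 As to inhibition: signal is fraction of cell area covered by stained E-selectin grains.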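 As to nuclei count: 100% = median nuclei count of all wells on the same plate.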 The settings on record: HUVEC TNFalpha-induced E-selectin immunofluorescence imaging, at 2 µM; inhibition: stronger effect = higher value; nuclei count: measured here: cell number, toxicity.
The target in experiment [4] is Voltage-gated potassium channel subunit beta-2 (Rattus norvegicus) (UniProt P62483). In words: KvBeta enzyme negative modulators, primary screen, biochemical, NADPH fluorescence (AID 622;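 active = fluorescence slope higher than the sample average by over 3 SD, cut at about -0.22 in these data, passing the limit was not always enough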;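 also: slope of raw intensity against log time taken from 70 to 1610 s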). The note with it: recombinant KvBeta, 4-cyanobenzaldehyde reduction, at 10 µM, stronger effect = higher value.
Voltage-gated potassium channel subunit beta-2 (Rattus norvegicus), sequence (P62483 whole entry, looked up): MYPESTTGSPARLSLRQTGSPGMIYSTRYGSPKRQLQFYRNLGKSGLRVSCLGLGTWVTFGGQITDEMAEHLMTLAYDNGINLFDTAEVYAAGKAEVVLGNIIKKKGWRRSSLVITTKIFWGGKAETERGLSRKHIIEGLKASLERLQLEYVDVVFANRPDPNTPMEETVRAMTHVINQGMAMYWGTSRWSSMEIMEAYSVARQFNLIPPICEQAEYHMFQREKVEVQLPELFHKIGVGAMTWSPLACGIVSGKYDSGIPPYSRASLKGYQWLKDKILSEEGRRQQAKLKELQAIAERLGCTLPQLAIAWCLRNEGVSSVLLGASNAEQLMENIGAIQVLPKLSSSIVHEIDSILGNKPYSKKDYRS
Experiment [5] has the same target. Put plainly: KvBeta positive modulators, primary screen, biochemical, NADPH fluorescence (AID 623;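 active = NADPH fluorescence slope more negative than the mean of all samples by about 3 SD, 99.7% confidence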;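 also: fluorescence intensity change per second fitted from 20 to 320 s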). The note with it: Recombinant KvBeta, NADPH fluorescence decrease slope, 10 min; at 10 µM; stronger effect = lower value.
Experiment [6] has as its target Muscarinic acetylcholine receptor M4 (Homo sapiens) (UniProt P08173). Put plainly: compounds altering M4/GIRK thallium flux, either direction, primary screen, M4 allosteric agonist project, cell-based, HEK293 M4/GIRK, BTC-AM (AID 625;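 active = fluorescence slope after compound addition differing from the mean of all tested samples at 99.7% confidence, mostly higher but some lower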;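 also: thallium influx through GIRK channels coupled to M4 in HEK293 cells with BTC-AM dye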). The note with it: at 10 µM, actives lie on both sides. A digest of the protocol: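 System: HEK293 cells with M4 receptor and GIRK channels | Incubation: Cells overnight at 37 °C, BTC-AM loading 1 h, reads 2 min total | Technique: Kinetic BTC-AM fluorescence sampled at 1 Hz, 10 s pre-addition baseline | Measure: Post-addition slope, 15–24 s, of baseline-normalized fluorescence | Control set: Carbachol positive, DMSO negative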

Experiment [7] can be described thus: inhibitors of Sendai virus-induced IRF3 signaling, primary screen, TLR/RLR signaling modifier project, cell-based, Sendai virus stimulus, luciferase, 10K MLSCN set (AID 602276;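 active = inhibition at or above 50% at 10 µM; inactive = inhibition below 50%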;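 also: firefly luciferase from ISG56 promoter only with Renilla not read in this screen; 0% = Sendai virus plus DMSO and 100% = medium plus DMSO without virus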). The note with it: HEK293 RL24 IRF3 luciferase reporter, at 10 µM, stronger effect = higher value. In general terms: A reporter such as luciferase makes a cellular process visible.
Experiment [8] in a line: inhibitors of poly I:C-induced TLR3 signaling, primary screen, cell-based, poly I:C stimulus, luciferase, 10K MLSCN set (AID 602277;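 active = inhibition of the reporter signal at or above 50%; inactive = inhibition below 50%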). The settings on record: HEK293-TLR3 RL24 IRF3 luciferase reporter, at 10 µM, stronger effect = higher value.

SMILES strings stand for the structures. Activity calls are given as the source filed them.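 The calls were made as follows, unless noted: active = visually confirmed hit in the image check and inhibition above 20%; inconclusive = visually confirmed hit but inhibition not above 20%; inactive = no visual hit in the image check.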

Muscarinic acetylcholine receptor M4 (Homo sapiens), sequence (P08173 whole entry, looked up): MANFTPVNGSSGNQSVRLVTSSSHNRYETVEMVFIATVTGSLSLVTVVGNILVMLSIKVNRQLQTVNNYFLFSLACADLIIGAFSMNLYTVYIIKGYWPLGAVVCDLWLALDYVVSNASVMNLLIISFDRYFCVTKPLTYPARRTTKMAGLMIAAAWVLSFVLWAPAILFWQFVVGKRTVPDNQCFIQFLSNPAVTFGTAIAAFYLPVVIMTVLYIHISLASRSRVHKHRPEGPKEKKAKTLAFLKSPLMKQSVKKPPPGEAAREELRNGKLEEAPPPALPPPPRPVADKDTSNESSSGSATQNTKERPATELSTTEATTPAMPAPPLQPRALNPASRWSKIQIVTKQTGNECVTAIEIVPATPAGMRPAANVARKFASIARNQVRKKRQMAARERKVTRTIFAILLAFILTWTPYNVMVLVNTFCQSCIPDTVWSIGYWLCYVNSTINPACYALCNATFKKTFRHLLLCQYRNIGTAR

Consider `CCOC(=O)CSc1nc(C)c(C(=O)OCC)s1`, for which the cell count in experiment [1] is 392. Moreover, the inhibition (in general, the relative decrease from the control value, in per cent) in experiment [1] is 4% (inactive); in experiment [3] it was -18.1% (inactive); in experiment [7], 7.74% (inactive); in experiment [8], 15.6% (inactive). Further, the inhibition of aggregation in experiment [2] is -6.8% (inactive). The nuclei count in experiment [2] turned out to be 106%; in experiment [3], 137%. Moreover, the values for the fluorescence slope in experiment [4] and in experiment [6] were -0.556 (inactive) and 0.00612 (inactive), respectively. For the same compound, the NADPH fluorescence slope in experiment [5] is -1.9e-05 (inactive).
On to `Cc1ccc(Nc2cc(C)nc3nnnn23)cc1`, for which the cell count in experiment [1] was 415. The inhibition in experiment [1] is 0.6% (inactive); in experiment [3], 29.5% (inactive); in experiment [7], 7.18% (inactive); in experiment [8], 6.33% (inactive). Moreover, in experiment [2], the inhibition of aggregation was 1.1% (inactive). Moreover, the figures for the nuclei count in experiment [2] and in experiment [3] were 100% and 92.2%, respectively. For the same compound, the figures for the fluorescence slope in experiment [4] and in experiment [6] were -0.559 (inactive) and 0.00637 (inactive), respectively. For the same compound, in experiment [5], the NADPH fluorescence slope was -6.9e-05 (inactive).
As for `COc1ccc(Cc2nnc3n2N=C(c2cc4ccccc4o2)CS3)cc1OC`, the cell count in experiment [1] was 378. Besides, the inhibition in experiment [1] was -16.3% (inactive); in experiment [3], 38.3% (inactive); in experiment [7], 11.3% (inactive); in experiment [8], 26% (inactive). Besides, in experiment [2], the inhibition of aggregation is 40.2% (active). Further, the nuclei count in experiment [2] is 43.3%; in experiment [3] it was 51.6%. Besides, the figures for the fluorescence slope in experiment [4] and in experiment [6] were -0.346 (inactive) and 0.00468 (inactive), respectively. Also, in experiment [5], the NADPH fluorescence slope is -7.6e-05 (inactive).
As to `CCCCOc1ccc(NC(=O)Cn2c(=O)ccc3c(C)cc(C)nc32)cc1`, in experiment [1], the cell count came to 400. The inhibition was 5.6% (inactive) in experiment [1], -342% (inactive) in experiment [3], 15.2% (inactive) in experiment [7] and 20.7% (inactive) in experiment [8]. Further, in experiment [2], the inhibition of aggregation is 11.8% (inactive). For the same compound, the results for the nuclei count in experiment [2] and in experiment [3] were 88.5% and 149%, respectively. Besides, the values for the fluorescence slope in experiment [4] and in experiment [6] were -0.565 (inactive) and 0.0062 (inactive), respectively. Besides, in experiment [5], the NADPH fluorescence slope is 8.6e-06 (inactive).
In the case of `Cc1ccccc1CSCC(=O)c1c(N)n(C)c(=O)n(C)c1=O`, the cell count in experiment [1] was found to be 395. Further, the inhibition in experiment [1] was 2.8% (inactive); in experiment [3], 34.1% (inactive); in experiment [7], -5.02% (inactive); in experiment [8], -20.8% (inactive). The inhibition of aggregation in experiment [2] was -5.9% (inactive). For the same compound, the nuclei count came out at 96.5% in experiment [2] and 103% in experiment [3]. For the same compound, the fluorescence slope is -0.475 (inactive) in experiment [4] and 0.00961 (inactive) in experiment [6]. Further, in experiment [5], the NADPH fluorescence slope is 3.9e-05 (inactive).
For the compound `CC(C)(C)NC(=O)C(c1ccco1)N(C(=O)Cn1nnc(-c2ccc(F)cc2)n1)c1ccccc1` (centres undefined), the cell count in experiment [1] came out at 422. Also, the inhibition in experiment [1] is 9.2% (inactive); in experiment [3], -146% (inactive); in experiment [7], 15.8% (inactive); in experiment [8], 26.6% (inactive). Moreover, in experiment [2], the inhibition of aggregation is -1.8% (inactive). The nuclei count in experiment [2] turned out to be 99.8%; in experiment [3], 122%. In addition, the fluorescence slope was -0.551 (inactive) in experiment [4] and 0.00525 (inactive) in experiment [6]. The NADPH fluorescence slope in experiment [5] is 8.1e-06 (inactive).
Take `Cc1ccccc1N1CC(c2nc3ccccc3[nH]2)CC1=O` (centres undefined): the cell count in experiment [1] was 385. In addition, the inhibition is 3% (inactive) in experiment [1], -7.2% (inactive) in experiment [3], -2.87% (inactive) in experiment [7] and 98.3% (active) in experiment [8]. The inhibition of aggregation in experiment [2] was -1.2% (inactive). Moreover, the nuclei count in experiment [2] was 107%; in experiment [3], 110%. Also, the fluorescence slope in experiment [4] is -0.478 (inactive); in experiment [6], 0.0056 (inactive). For the same compound, the NADPH fluorescence slope in experiment [5] is -1.5e-05 (inactive).
Turning to `CS(=O)(=O)c1ncc(Cl)c(C(=O)Nc2ccc(N3CCOCC3)cc2)n1`, the cell count in experiment [1] turned out to be 351. In addition, the inhibition in experiment [1] is -2.1% (inactive); in experiment [3], 24.9% (inactive); in experiment [7], 21.4% (inactive); in experiment [8], 62.8% (active). Further, in experiment [2], the inhibition of aggregation is -35.6% (inactive). The results for the nuclei count in experiment [2] and in experiment [3] were 112% and 111%, respectively. Besides, the fluorescence slope is -0.46 (inactive) in experiment [4] and 0.00607 (inactive) in experiment [6]. Further, the NADPH fluorescence slope in experiment [5] was 2.2e-05 (inactive).
Regarding `O=C(Nc1ccc(S(=O)(=O)NC2CCCC2)cc1)c1cnccn1`, in experiment [1], the cell count is 288. Also, the inhibition in experiment [1] is 1.5% (inactive); in experiment [3], -54% (inactive); in experiment [7], 10.3% (inactive); in experiment [8], 11.7% (inactive). In experiment [2], the inhibition of aggregation was 0.6% (inactive). The nuclei count in experiment [2] amounted to 97.1%; in experiment [3] it was 117%. For the same compound, the fluorescence slope is -0.543 (inactive) in experiment [4] and 0.00448 (inactive) in experiment [6]. For the same compound, in experiment [5], the NADPH fluorescence slope was -1.1e-05 (inactive).
`COc1ccc(-c2cc3nc(C)c(CCC(=O)NCc4ccco4)c(C)n3n2)c(OC)c1`: in experiment [1], the cell count was 393. The inhibition in experiment [1] is 4.9% (inactive); in experiment [3], -25% (inactive); in experiment [7], 12.2% (inactive); in experiment [8], 11.7% (inactive). Besides, the inhibition of aggregation in experiment [2] is -18.2% (inactive). In addition, the nuclei count in experiment [2] worked out at 105%; in experiment [3], 83.7%. For the same compound, the fluorescence slope was -0.443 (inactive) in experiment [4] and 0.00532 (inactive) in experiment [6]. The NADPH fluorescence slope in experiment [5] is -0.00019 (inactive).
Take `CCCCNC(=O)OC(C)CNC(=O)Oc1cccc(C)c1` (centres undefined): the cell count in experiment [1] stood at 482. For the same compound, the inhibition in experiment [1] is 7.6% (inactive); in experiment [3], 41.7% (inactive); in experiment [7] it was 22.3% (inactive); in experiment [8], 15.6% (inactive). Further, the inhibition of aggregation in experiment [2] is 13.4% (inactive). Besides, the figures for the nuclei count in experiment [2] and in experiment [3] were 92.7% and 74.5%, respectively. For the same compound, the fluorescence slope in experiment [4] was -0.471 (inactive); in experiment [6] it was 0.00498 (inactive). In addition, the NADPH fluorescence slope in experiment [5] is -2.9e-05 (inactive).
As for `Cn1c(=O)cc(SCC(=O)N2CCOCC2)c2ccc(Cl)cc21`, the cell count in experiment [1] came to 442. The inhibition was -3.9% (inactive) in experiment [1], 52.1% (inactive) in experiment [3], 15% (inactive) in experiment [7] and 23.4% (inactive) in experiment [8]. In addition, the inhibition of aggregation in experiment [2] was -3.2% (inactive). The results for the nuclei count in experiment [2] and in experiment [3] were 89.4% and 92.6%, respectively. Also, the fluorescence slope in experiment [4] was -0.557 (inactive); in experiment [6], 0.00569 (inactive). In experiment [5], the NADPH fluorescence slope was -5.8e-05 (inactive).
As to `CCOC(=O)c1cc(-c2ccc(Cl)s2)nc2c1c(C)nn2C`, the cell count in experiment [1] stood at 473. Also, the inhibition in experiment [1] is -11% (inactive); in experiment [3], -142% (inactive); in experiment [7], 8.23% (inactive); in experiment [8], -18.9% (inactive). Besides, the inhibition of aggregation in experiment [2] is -13.7% (inactive). Besides, the nuclei count in experiment [2] amounted to 95%; in experiment [3], 106%. Moreover, the fluorescence slope in experiment [4] was -0.494 (inactive); in experiment [6], 0.00338 (inactive). Also, the NADPH fluorescence slope in experiment [5] is -1.5e-05 (inactive).
Turning to `O=C(Cn1nnc(-c2cccc(C(F)(F)F)c2)n1)NC(=O)NCc1ccco1`, the cell count in experiment [1] turned out to be 323. In addition, the inhibition in experiment [1] is 19.4% (inactive); in experiment [3], 24.1% (inactive); in experiment [7], -0.353% (inactive); in experiment [8], 5.76% (inactive). Besides, the inhibition of aggregation in experiment [2] is -17% (inactive). Besides, the values for the nuclei count in experiment [2] and in experiment [3] were 100% and 101%, respectively. For the same compound, the fluorescence slope was -0.44 (inactive) in experiment [4] and 0.00673 (inactive) in experiment [6]. Besides, in experiment [5], the NADPH fluorescence slope is -0.000353 (inactive).
